≈ marks a conversion by molar mass, not a printed value.
Legend:
[1] = test system: Escherichia coli; experiment: Antibacterial activity against wild type Escherichia coli ATCC 25922 assessed as bacterial growth inhibition by broth microdilution assay; type: functional
[2] = test system: Pseudomonas aeruginosa; experiment: Antibacterial activity against Pseudomonas aeruginosa ATCC 9027 assessed as bacterial growth inhibition by broth microdilution assay; type: functional
[3] = Drug uptake in wild type Escherichia coli ATCC 25922 assessed as drug accumulation across outer membrane; type: ADME
Procedure, shortened: (§1)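 Cells were washed twice in PBS, aliquoted and pre-shaken 10 min at 37 °C. Compound was added and incubated 10 min at 37 °C, with CFU counted before and after. Samples were spun through cold silicone oil. Supernatants were quantified by LC-MS single-ion monitoring against calibration curves.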

[4] = Drug uptake in Pseudomonas aeruginosa ATCC 9027 assessed as drug accumulation across outer membrane; type: ADME; procedure, shortened: as §1
[5] = test system: Escherichia coli; experiment: Antibiotic adjuvant activity against Penicillin G-treated wild type Escherichia coli ATCC 25922 assessed as bacterial growth inhibition by broth microdilution assay; type: functional
Procedure, shortened: (§2)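 Broth microdilution per CLSI M100-S23. Antibiotics spanned 0–256 µg/mL (in DMSO or water), combined with adjuvant at 20, 50 or 100 µM (in DMSO). Inoculum was a 4–6 h culture in full-strength TSB. Plates ran 12–18 h at 37 °C, each treatment in triplicate. OD590 was blank-subtracted and normalized to vehicle growth. MIC is the lowest concentration giving ≥90% inhibition.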

[6] = test system: Escherichia coli; experiment: Antibiotic adjuvant activity against Ampicillin-treated wild type Escherichia coli ATCC 25922 assessed as bacterial growth inhibition by broth microdilution assay; type: functional; procedure, shortened: as §2
[7] = test system: Escherichia coli; experiment: Antibiotic adjuvant activity against Rifampicin-treated wild type Escherichia coli ATCC 25922 assessed as bacterial growth inhibition by broth microdilution assay; type: functional; procedure, shortened: as §2
[8] = test system: Escherichia coli; experiment: Antibiotic adjuvant activity against Erythromycin-treated wild type Escherichia coli ATCC 25922 assessed as bacterial growth inhibition by broth microdilution assay; type: functional; procedure, shortened: as §2
[9] = test system: Escherichia coli; experiment: Antibiotic adjuvant activity against Kanamycin-treated wild type Escherichia coli ATCC 25922 assessed as bacterial growth inhibition by broth microdilution assay; type: functional; procedure, shortened: as §2
[10] = test system: Escherichia coli; experiment: Antibiotic adjuvant activity against Novobiocin-treated wild type Escherichia coli ATCC 25922 assessed as bacterial growth inhibition by broth microdilution assay; type: functional; procedure, shortened: as §2
[11] = test system: Pseudomonas aeruginosa; experiment: Antibiotic adjuvant activity against Penicillin G-treated Pseudomonas aeruginosa ATCC 9027 assessed as bacterial growth inhibition by broth microdilution assay; type: functional; procedure, shortened: as §2
[12] = test system: Pseudomonas aeruginosa; experiment: Antibiotic adjuvant activity against Ampicillin-treated Pseudomonas aeruginosa ATCC 9027 assessed as bacterial growth inhibition by broth microdilution assay; type: functional; procedure, shortened: as §2
[13] = test system: Pseudomonas aeruginosa; experiment: Antibiotic adjuvant activity against Rifampicin-treated Pseudomonas aeruginosa ATCC 9027 assessed as bacterial growth inhibition by broth microdilution assay; type: functional; procedure, shortened: as §2
[14] = test system: Pseudomonas aeruginosa; experiment: Antibiotic adjuvant activity against Erythromycin-treated Pseudomonas aeruginosa ATCC 9027 assessed as bacterial growth inhibition by broth microdilution assay; type: functional; procedure, shortened: as §2
[15] = test system: Pseudomonas aeruginosa; experiment: Antibiotic adjuvant activity against Kanamycin-treated Pseudomonas aeruginosa ATCC 9027 assessed as bacterial growth inhibition by broth microdilution assay; type: functional; procedure, shortened: as §2
[16] = test system: Pseudomonas aeruginosa; experiment: Antibiotic adjuvant activity against Novobiocin-treated Pseudomonas aeruginosa ATCC 9027 assessed as bacterial growth inhibition by broth microdilution assay; type: functional; procedure, shortened: as §2
[17] = test system: Escherichia coli; experiment: Antibiotic adjuvant activity against Erythromycin-treated wild type Escherichia coli ATCC 25922 assessed as fold reduction in bacterial growth inhibition by broth microdilution assay; type: functional
[18] = test system: Pseudomonas aeruginosa; experiment: Antibiotic adjuvant activity against Erythromycin-treated Pseudomonas aeruginosa ATCC 9027 assessed as fold reduction in bacterial growth inhibition by broth microdilution assay; type: functional
[19] = test system: Escherichia coli; experiment: Antibiotic adjuvant activity against Novobiocin-treated wild type Escherichia coli ATCC 25922 assessed as fold reduction in bacterial growth inhibition by broth microdilution assay; type: functional
[20] = test system: Pseudomonas aeruginosa; experiment: Antibacterial activity against Pseudomonas aeruginosa ATCC 9027 assessed as bacterial growth inhibition at 1000 ug/ml by broth microdilution assay; type: functional
[21] = test system: Escherichia coli; experiment: Antibacterial activity against wild type Escherichia coli ATCC 25922 assessed as bacterial growth inhibition at 100 ug/ml by broth microdilution assay; type: functional

With `CC1(C)S[C@@H]2[C@H](NC(=O)[C@H](N)c3ccccc3)C(=O)N2[C@H]1C(=O)O` [AMPICILLIN] the MIC [1] was 16 µg/mL (≈ 45.8 µM), the MIC [2] was 128 µg/mL (≈ 366 µM) and the Drug uptake [3] was under 0.06 nmol. For the same molecule, the Drug uptake [4] was under 0.06 nmol.

Molecule `Cl.Cl.N=C(N)Nc1ccc(NC(=O)CCC(=O)Nc2ccc(N)cc2)cc1` has an MIC [5] of 64 µg/mL, an MIC [6] of 16 µg/mL and an MIC [7] of 8 µg/mL. The MIC [8] was 64 µg/mL, the MIC [9] was 64 µg/mL and the MIC [10] was 64 µg/mL. The MIC [11] was over 256 µg/mL, the MIC [12] was 128 µg/mL and the MIC [13] was 16 µg/mL. The MIC [14] was 64 µg/mL, the MIC [15] was over 64 µg/mL and the MIC [16] was 256 µg/mL. For the same molecule, the “fold change (FC)” value [17] was 2, the “fold change (FC)” value [18] was 2 and the Drug uptake [3] was 1.3 nmol. It also gave a Drug uptake [4] of 0.3 nmol.

With `CC1(C)S[C@@H]2[C@H](NC(=O)Cc3ccccc3)C(=O)N2[C@H]1C(=O)O` [PENICILLIN G] the MIC [1] was 64 µg/mL (≈ 191 µM) and the MIC [2] was over 256 µg/mL.

For `NC[C@H]1O[C@H](O[C@H]2[C@H](O)[C@@H](O[C@H]3O[C@H](CO)[C@@H](O)[C@H](N)[C@H]3O)[C@H](N)C[C@@H]2N)[C@H](O)[C@@H](O)[C@@H]1O` [KANAMYCIN], the MIC [1] was 64 µg/mL (≈ 132 µM) and the MIC [2] was over 64 µg/mL.

`CO[C@@H]1[C@@H](OC(N)=O)[C@@H](O)[C@H](Oc2ccc3c(O)c(NC(=O)c4ccc(O)c(CC=C(C)C)c4)c(=O)oc3c2C)OC1(C)C` [NOVOBIOCIN] gave an MIC [1] of 128 µg/mL (≈ 209 µM) and an MIC [2] of 256 µg/mL (≈ 418 µM).

`CC[C@H]1OC(=O)[C@H](C)[C@@H](O[C@H]2C[C@@](C)(OC)[C@@H](O)[C@H](C)O2)[C@H](C)[C@@H](O[C@@H]2O[C@H](C)C[C@H](N(C)C)[C@H]2O)[C@](C)(O)C[C@@H](C)C(=O)[C@H](C)[C@@H](O)[C@]1(C)O` [ERYTHROMYCIN] showed an MIC [1] of 128 µg/mL (≈ 174 µM) and an MIC [2] of 128 µg/mL (≈ 174 µM).

With `Cl.Cl.Nc1ccc(NC(=O)CCC(=O)Nc2ccc(N)cc2)cc1` the MIC [5] was 64 µg/mL, the MIC [6] was 16 µg/mL and the MIC [7] was 8 µg/mL. The MIC [8] was 128 µg/mL, the MIC [9] was 64 µg/mL and the MIC [10] was 128 µg/mL. It also gave an MIC [11] of over 256 µg/mL, an MIC [12] of 128 µg/mL and an MIC [13] of 16 µg/mL. For the same molecule, the MIC [14] was 64 µg/mL, the MIC [15] was over 64 µg/mL and the MIC [16] was 256 µg/mL. For the same molecule, the “fold change (FC)” value [18] was 2, the Drug uptake [3] was 3.3 nmol and the Drug uptake [4] was 2 nmol.

`CO[C@H]1/C=C/O[C@@]2(C)Oc3c(C)c(O)c4c(O)c(c(/C=N/N5CCN(C)CC5)c(O)c4c3C2=O)NC(=O)/C(C)=C\C=C\[C@H](C)[C@H](O)[C@@H](C)[C@@H](O)[C@@H](C)[C@H](OC(C)=O)[C@@H]1C` [RIFAMPIN] gave an MIC [1] of 8 µg/mL (≈ 9.72 µM) and an MIC [2] of 16 µg/mL (≈ 19.4 µM).

`O=C(O)c1cn(C2CC2)c2cc(N3CCNCC3)c(F)cc2c1=O` [CIPROFLOXACIN] showed a Drug uptake [3] of 2.4 nmol and a Drug uptake [4] of 1.8 nmol.

In the case of `Cl.Cl.N=C(N)c1ccc(NC(=O)CCC(=O)Nc2ccc(C(=N)N)cc2)cc1`, the MIC [5] is reported as 64 µg/mL, the MIC [6] is reported as 16 µg/mL and the MIC [7] is reported as 4 µg/mL. It also gave an MIC [8] of 128 µg/mL, an MIC [9] of 64 µg/mL and an MIC [10] of 64 µg/mL. It also gave an MIC [11] of over 256 µg/mL, an MIC [12] of 128 µg/mL and an MIC [13] of 16 µg/mL. For the same molecule, the MIC [14] was 64 µg/mL, the MIC [15] was over 64 µg/mL and the MIC [16] was 256 µg/mL. The “fold change (FC)” value [18] was 2, the Drug uptake [3] was 1 nmol and the Drug uptake [4] was 0.9 nmol.

Molecule `Cl.Cl.N=C(N)Nc1ccc(NC(=O)CCC(=O)Nc2ccc(NC(=N)N)cc2)cc1` has an MIC [5] of 64 µg/mL, an MIC [6] of 16 µg/mL and an MIC [7] of 8 µg/mL. The MIC [8] was 64 µg/mL, the MIC [9] was 64 µg/mL and the MIC [10] was 64 µg/mL. The MIC [11] was over 256 µg/mL, the MIC [12] was 128 µg/mL and the MIC [13] was 16 µg/mL. It also gave an MIC [14] of 64 µg/mL, an MIC [15] of over 64 µg/mL and an MIC [16] of 256 µg/mL. For the same molecule, the “fold change (FC)” value [17] was 2, the “fold change (FC)” value [18] was 2 and the “fold change (FC)” value [19] was 2. It also gave a Drug uptake [3] of 1.1 nmol, a Drug uptake [4] of 1.1 nmol and an inhibition at 1000 µg/mL [20] of 33%. For the same molecule, the inhibition at 100 µg/mL [21] was 18%.
